Columns and labels:
Plasmodium falciparum = assay: Percentage inhibition of parasite growth in human erythrocytes at 5 uM; type: functional
Summary of the method: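 Synchronous P. falciparum 3D7 early trophozoites at ~1% haematocrit and 1% parasitaemia, with [3H]hypoxanthine at 10 µCi/mL. Compound (1-5 µM final) or DMSO (max 1% v/v) was added. Cultures ran 30 h at 37 °C in gassed boxes to mature schizonts, then were harvested onto filters for β-counting. Uptake was expressed relative to DMSO controls; four independent experiments.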

Plasmepsin I = Plasmepsin I (Plasmodium falciparum, UniProt P39898); assay: Inhibitory concentration against the plasmepsin-1 of Plasmodium falciparum
Chain of Plasmepsin I (P39898 whole entry): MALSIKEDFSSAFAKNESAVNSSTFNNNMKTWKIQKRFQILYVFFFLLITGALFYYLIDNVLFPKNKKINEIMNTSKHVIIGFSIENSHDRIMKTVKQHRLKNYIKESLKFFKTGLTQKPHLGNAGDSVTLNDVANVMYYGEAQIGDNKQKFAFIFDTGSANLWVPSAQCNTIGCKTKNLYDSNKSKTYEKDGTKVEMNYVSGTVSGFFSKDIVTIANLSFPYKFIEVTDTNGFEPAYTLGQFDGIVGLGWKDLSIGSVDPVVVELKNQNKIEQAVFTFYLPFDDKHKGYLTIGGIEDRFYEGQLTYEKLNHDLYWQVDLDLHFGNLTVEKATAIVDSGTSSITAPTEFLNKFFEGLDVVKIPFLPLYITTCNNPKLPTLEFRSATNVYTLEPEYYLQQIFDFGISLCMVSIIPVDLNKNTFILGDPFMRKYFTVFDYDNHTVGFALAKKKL
Summary of the method: (§1)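 Fluorogenic assay in 100 mM sodium acetate (pH 4.5), 10% glycerol and 0.01% Tween 20, with 3 µM DABCYL/EDANS peptide substrate. Enzymes: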

Plasmepsin II = Plasmepsin II (Plasmodium falciparum, UniProt P46925); assay: Inhibitory concentration against the plasmepsin-2 of Plasmodium falciparum; summary of the method: as §1
Chain of Plasmepsin II (P46925 whole entry): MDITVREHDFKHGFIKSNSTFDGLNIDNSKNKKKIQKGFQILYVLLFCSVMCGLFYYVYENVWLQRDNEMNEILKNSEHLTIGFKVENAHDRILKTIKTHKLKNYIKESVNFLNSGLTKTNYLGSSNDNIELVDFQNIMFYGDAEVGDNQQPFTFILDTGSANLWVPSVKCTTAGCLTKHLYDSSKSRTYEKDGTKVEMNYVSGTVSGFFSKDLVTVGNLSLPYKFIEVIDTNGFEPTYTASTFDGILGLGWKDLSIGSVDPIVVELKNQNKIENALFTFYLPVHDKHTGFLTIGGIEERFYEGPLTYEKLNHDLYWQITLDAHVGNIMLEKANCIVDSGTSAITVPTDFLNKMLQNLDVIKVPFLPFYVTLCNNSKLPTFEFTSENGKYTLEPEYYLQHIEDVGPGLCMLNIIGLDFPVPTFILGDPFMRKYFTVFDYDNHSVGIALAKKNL

Cathepsin D = Cathepsin D (Homo sapiens, UniProt P07339); assay: Inhibitory concentration against the human Cathepsin D; summary of the method: as §1
Chain of Cathepsin D (P07339 65-162 limits assumed): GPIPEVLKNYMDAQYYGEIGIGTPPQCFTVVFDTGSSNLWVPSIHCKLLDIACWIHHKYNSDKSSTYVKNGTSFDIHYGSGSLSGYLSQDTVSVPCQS
Chain of Cathepsin D (P07339 169-412 limits assumed): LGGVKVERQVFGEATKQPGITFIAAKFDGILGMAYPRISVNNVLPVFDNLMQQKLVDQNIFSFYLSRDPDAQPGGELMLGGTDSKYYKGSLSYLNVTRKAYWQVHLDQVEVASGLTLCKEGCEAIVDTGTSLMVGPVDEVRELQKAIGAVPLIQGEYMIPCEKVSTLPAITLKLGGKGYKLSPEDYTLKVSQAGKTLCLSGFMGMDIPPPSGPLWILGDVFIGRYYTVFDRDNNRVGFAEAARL

Structure (SMILES) | Ki (Plasmepsin I) [nM] | Ki (Plasmepsin II) [nM] | Ki (Cathepsin D) [nM] | inhibition at 5 µM (Plasmodium falciparum) [%]
O=C(C[C@H](O)[C@H](COCc1ccc(Br)cc1)NC(=O)c1c(F)cc(F)cc1F)NC1CCCCC1 | – | – | – | 0
CC(C)C[C@H](NC(=O)[C@H](C)NC(=O)C[C@H](O)[C@H](COCc1ccc(Br)cc1)NC(=O)[C@@H](NC(=O)c1ccccn1)C(C)C)C(N)=O | – | – | – | 51
CC(C)C[C@H](NC(=O)[C@H](C)NC(=O)C[C@H](O)[C@H](COCc1ccc(Br)cc1)NC(=O)c1c(F)cc(F)cc1F)C(N)=O | – | – | – | 10
CC(C)C[C@H](NC(=O)[C@H](C)NC(=O)C[C@H](O)[C@H](COCc1ccc(-c2ccc3c(c2)OCO3)cc1)NC(=O)c1c(F)cc(F)cc1F)C(N)=O | 3.3 | 19 | 2700 | –
COc1cccc(CCNC(=O)C[C@H](O)[C@H](COCc2ccc(-c3ccccc3)cc2)NC(=O)c2c(F)cc(F)cc2F)c1 | 116 | 308 | > 5900 | –
COc1cccc(CCNC(=O)C[C@H](O)[C@H](COCc2ccc(-c3ccsc3)cc2)NC(=O)c2c(F)cc(F)cc2F)c1 | 221 | 693 | 1880 | –
O=C(C[C@H](O)[C@H](COCc1ccc(-c2ccsc2)cc1)NC(=O)c1c(F)cc(F)cc1F)NC1CCCCC1 | 278 | 260 | 4940 | –
COc1cccc(CCNC(=O)C[C@H](O)[C@H](COCc2ccc(Br)cc2)NC(=O)c2c(F)cc(F)cc2F)c1 | – | – | – | 29
O=C(C[C@H](O)[C@H](COCc1ccc(-c2ccccc2)cc1)NC(=O)c1c(F)cc(F)cc1F)NC1CCCCC1 | 188 | 214 | > 3600 | –
CCCCNC(=O)C[C@H](O)[C@H](COCc1ccc(-c2ccccc2)cc1)NC(=O)[C@@H](NC(=O)c1ccccn1)C(C)C | 1.9 | 16 | 481 | –
CC(C)C[C@H](NC(=O)[C@H](C)NC(=O)C[C@H](O)[C@H](COCc1ccc(-c2ccccc2)cc1)NC(=O)c1c(F)cc(F)cc1F)C(N)=O | 5.9 | 48 | 1730 | –
CC(C)C[C@H](NC(=O)[C@H](C)NC(=O)C[C@H](O)[C@H](COCc1ccc(-c2ccsc2)cc1)NC(=O)c1c(F)cc(F)cc1F)C(N)=O | 2.1 | 55 | 1440 | –
CCCCNC(=O)C[C@H](O)[C@H](COCc1ccc(-c2ccc3c(c2)OCO3)cc1)NC(=O)[C@@H](NC(=O)c1ccccn1)C(C)C | 2.7 | 45 | 685 | –

Second part, led by results:

Ki (Plasmepsin I) [nM] | Ki (Plasmepsin II) [nM] | Ki (Cathepsin D) [nM] | Structure (SMILES) | inhibition at 5 µM (Plasmodium falciparum) [%]
1 | 5.7 | 32 | CC(C)C[C@H](NC(=O)[C@H](C)NC(=O)C[C@H](O)[C@H](COCc1cccc(Br)c1)NC(=O)[C@@H](NC(=O)c1ccccn1)C(C)C)C(N)=O | 55
0.4 | 1.1 | 0.7 | CC(C)C[C@H](NC(=O)[C@H](C)NC(=O)C[C@H](O)[C@H](COCc1ccc(-c2ccc3c(c2)OCO3)cc1)NC(=O)[C@@H](NC(=O)c1ccccn1)C(C)C)C(N)=O | 83
0.3 | 1.1 | 3.2 | CC(C)C[C@H](NC(=O)[C@H](C)NC(=O)C[C@H](O)[C@H](COCc1ccc(-c2ccsc2)cc1)NC(=O)[C@@H](NC(=O)c1ccccn1)C(C)C)C(N)=O | 46
0.3 | 0.9 | 2.5 | CC(C)C[C@H](NC(=O)[C@H](C)NC(=O)C[C@H](O)[C@H](COCc1ccc(-c2ccccc2)cc1)NC(=O)[C@@H](NC(=O)c1ccccn1)C(C)C)C(N)=O | 70
0.7 | 4.4 | 3.9 | CC(C)C[C@H](NC(=O)[C@H](C)NC(=O)C[C@H](O)[C@H](COCc1cccc(-c2ccccc2)c1)NC(=O)[C@@H](NC(=O)c1ccccn1)C(C)C)C(N)=O | –
1 | 13 | 241 | CCCCNC(=O)C[C@H](O)[C@H](COCc1ccc(-c2ccsc2)cc1)NC(=O)[C@@H](NC(=O)c1ccccn1)C(C)C | 9
0.4 | 1.9 | 1.6 | CC(C)C[C@H](NC(=O)[C@H](C)NC(=O)C[C@H](O)[C@H](COCc1cccc(-c2ccsc2)c1)NC(=O)[C@@H](NC(=O)c1ccccn1)C(C)C)C(N)=O | 65

From ChEMBL document CHEMBL1140304, “Design and synthesis of potent inhibitors of plasmepsin I and II: X-ray crystal structure of inhibitor in complex with plasmepsin II” (J Med Chem, 2005)
